According to ChEMBL document CHEMBL4402547, “Synthesis and Pharmacological Characterization of Conformationally Restricted Retigabine Analogues as Novel Neuronal Kv7 Channel Activators” (J Med Chem, 2020):
Active and inactive are the calls of the source. The calls are words filed in the database; no cut-off is given here.

Legend:
[1] = target: T1, Potassium voltage-gated channel subfamily KQT member 2 (Homo sapiens, UniProt O43526); assay: Potency index, ratio of EC50 for RET to EC50 for test compound for activation of human Kv7.2 expressed in CHO cells; assay type: cell-based
[2] = target: T1, Potassium voltage-gated channel subfamily KQT member 2; assay: Activation of human Kv7.2 expressed in CHO cells assessed as current amplitude at 10 uM measured after 10 secs upon drug wash-out at holding potential of -40 mV by whole cell patch clamp electrophysiology assay; assay type: cell-based
Procedure, shortened: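 Human Kv7.2 transiently expressed in CHO cells, whole-cell patch clamp at 20–22°C, pH 7.4 HEPES-buffered extracellular solution under constant perfusion. Cells held at -80 mV; 3-s ramps -80 to +20 mV with and without compound; current at -40 mV taken as drug/control amplitude ratio, followed over time during application and wash-out; mean ± SEM of ≥3 cells from ≥2 transfections.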

[3] = Photostability of compound in pH 7.4 buffer assessed as compound degradation at 100 ug/ml incubated for 6 hrs under UV-irradiation at wavelength of 365 and 264 nm by HPLC analysis
Procedure, shortened: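 Compound from DMSO stock diluted in pH 7.4 buffer to final 1 mM, 10 μM or 1 μM in 1 cm quartz cells, held at 37°C under UV lamp (365 and 264 nm) or artificial daylight D65 lamp; dark controls in foil at 37°C. Aliquots taken at set intervals; loss of parent by HPLC (C18, TFA water/acetonitrile gradient, 254 nm).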

[4] = target: T2, Potassium voltage-gated channel subfamily KQT member 4 (Homo sapiens, UniProt P56696); assay: Activation of human Kv7.4 expressed in CHO cells assessed as increase in channel current amplitude by whole cell patch clamp electrophysiology assay; assay type: cell-based
T2 sequence (P56696 whole entry): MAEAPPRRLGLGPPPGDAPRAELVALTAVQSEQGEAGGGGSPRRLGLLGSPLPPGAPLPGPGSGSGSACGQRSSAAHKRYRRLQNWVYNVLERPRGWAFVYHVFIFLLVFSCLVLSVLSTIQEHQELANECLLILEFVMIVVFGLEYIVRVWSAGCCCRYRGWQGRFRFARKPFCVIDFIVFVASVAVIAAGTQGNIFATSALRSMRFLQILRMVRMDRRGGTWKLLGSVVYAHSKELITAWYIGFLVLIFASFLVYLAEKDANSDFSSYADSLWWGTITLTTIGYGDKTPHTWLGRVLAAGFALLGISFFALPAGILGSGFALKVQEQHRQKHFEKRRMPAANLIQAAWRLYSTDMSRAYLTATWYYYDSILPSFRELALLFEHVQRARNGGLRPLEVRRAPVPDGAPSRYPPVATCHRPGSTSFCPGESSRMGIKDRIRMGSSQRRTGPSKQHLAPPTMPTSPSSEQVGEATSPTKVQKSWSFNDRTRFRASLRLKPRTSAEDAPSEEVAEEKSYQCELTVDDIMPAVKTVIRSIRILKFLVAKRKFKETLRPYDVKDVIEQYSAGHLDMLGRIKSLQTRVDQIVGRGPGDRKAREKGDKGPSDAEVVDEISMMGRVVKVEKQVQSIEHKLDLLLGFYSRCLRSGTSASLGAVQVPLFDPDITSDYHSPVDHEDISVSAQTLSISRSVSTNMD

[5] = target: T3, Potassium voltage-gated channel subfamily KQT member 3 (Homo sapiens, UniProt O43525); assay: Activation of human Kv7.3 expressed in CHO cells assessed as increase in channel current amplitude by whole cell patch clamp electrophysiology assay; assay type: cell-based
T3 sequence (O43525 whole entry): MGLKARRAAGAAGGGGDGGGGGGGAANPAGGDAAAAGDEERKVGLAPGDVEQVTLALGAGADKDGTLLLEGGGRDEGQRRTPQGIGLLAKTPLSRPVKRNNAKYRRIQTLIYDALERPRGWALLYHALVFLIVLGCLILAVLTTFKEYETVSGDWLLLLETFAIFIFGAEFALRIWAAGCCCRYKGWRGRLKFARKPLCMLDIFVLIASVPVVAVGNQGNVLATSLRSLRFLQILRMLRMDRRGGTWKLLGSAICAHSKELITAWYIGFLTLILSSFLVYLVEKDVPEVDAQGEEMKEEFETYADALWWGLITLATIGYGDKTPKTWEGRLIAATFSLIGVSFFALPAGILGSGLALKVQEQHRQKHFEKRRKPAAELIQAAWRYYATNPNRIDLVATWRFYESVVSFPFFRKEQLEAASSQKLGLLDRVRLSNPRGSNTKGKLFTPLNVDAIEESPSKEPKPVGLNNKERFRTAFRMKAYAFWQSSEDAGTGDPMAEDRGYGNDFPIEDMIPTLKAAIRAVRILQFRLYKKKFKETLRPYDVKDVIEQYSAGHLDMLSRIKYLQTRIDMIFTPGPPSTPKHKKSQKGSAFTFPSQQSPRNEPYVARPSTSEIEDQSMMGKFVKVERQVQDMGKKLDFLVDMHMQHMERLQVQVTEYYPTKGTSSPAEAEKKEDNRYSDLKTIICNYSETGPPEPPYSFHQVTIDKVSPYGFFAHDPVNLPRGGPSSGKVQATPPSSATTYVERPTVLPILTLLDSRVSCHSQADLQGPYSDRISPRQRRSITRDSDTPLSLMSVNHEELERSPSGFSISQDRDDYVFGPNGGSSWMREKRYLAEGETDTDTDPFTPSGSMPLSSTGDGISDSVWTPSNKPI

[6] = target: Voltage-gated potassium channel, KQT; KCNQ2(Kv7.2)/KCNQ3(Kv7.3) (Homo sapiens, UniProt O43525+O43526); assay: Activation of human Kv7.2/Kv7.3 expressed in CHO cells assessed as increase in channel current amplitude by whole cell patch clamp electrophysiology assay; assay type: cell-based
Procedure, shortened: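 Human Kv7.2 plus Kv7.3 cDNAs co-transfected into CHO cells; whole-cell patch clamp at 20–22°C, extracellular solution pH 7.4. Drug applied at 0.01–10 μM to test concentration-dependent current increase.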

T1 sequence (O43526 whole entry): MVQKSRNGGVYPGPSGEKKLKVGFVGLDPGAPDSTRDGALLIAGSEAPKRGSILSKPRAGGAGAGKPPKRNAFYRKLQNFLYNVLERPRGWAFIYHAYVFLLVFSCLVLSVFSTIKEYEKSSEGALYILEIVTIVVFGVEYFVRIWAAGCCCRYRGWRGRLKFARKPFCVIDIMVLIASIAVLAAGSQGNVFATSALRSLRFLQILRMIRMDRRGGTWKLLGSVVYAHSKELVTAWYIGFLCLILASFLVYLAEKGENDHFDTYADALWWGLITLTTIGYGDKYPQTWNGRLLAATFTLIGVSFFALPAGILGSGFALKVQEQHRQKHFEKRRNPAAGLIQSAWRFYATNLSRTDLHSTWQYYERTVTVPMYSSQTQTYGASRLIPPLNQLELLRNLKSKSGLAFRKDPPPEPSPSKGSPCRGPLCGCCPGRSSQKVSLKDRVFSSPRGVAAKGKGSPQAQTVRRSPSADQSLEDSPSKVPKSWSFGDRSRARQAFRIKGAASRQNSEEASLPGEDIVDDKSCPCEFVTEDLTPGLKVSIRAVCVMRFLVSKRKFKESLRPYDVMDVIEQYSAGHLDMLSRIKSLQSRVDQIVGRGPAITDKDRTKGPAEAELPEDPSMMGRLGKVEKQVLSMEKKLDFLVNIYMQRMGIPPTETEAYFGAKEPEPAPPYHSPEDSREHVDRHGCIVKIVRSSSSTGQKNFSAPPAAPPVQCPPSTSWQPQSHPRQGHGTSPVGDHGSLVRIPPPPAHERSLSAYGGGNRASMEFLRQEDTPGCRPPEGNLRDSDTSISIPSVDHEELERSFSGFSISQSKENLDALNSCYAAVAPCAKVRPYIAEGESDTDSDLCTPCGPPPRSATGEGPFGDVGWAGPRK
Sequence of Voltage-gated potassium channel, KQT; KCNQ2(Kv7.2)/KCNQ3(Kv7.3) (O43526 whole entry, one chain of several): as the sequence (O43526 whole entry) above

Q: With `CCCCCCC(=O)Nc1ccc2c(ccn2Cc2ccc(C(F)(F)F)cc2)c1` as the compound, how does the Ratio EC50 [1] read?
A: Its Ratio EC50 is 12.

Q: For `CCOC(=O)Nc1ccc(NCc2ccc(F)cc2)cc1N` [EZOGABINE], which Activity [2] is on record?
A: Its Activity is “inactive”.

Q: And the Drug degradation [3]?
A: Its Drug degradation is 5%.

Q: For `CC(C)(C)CC(=O)Nc1ccc2c(ccn2Cc2ccc(C(F)(F)F)cc2)c1`, which EC50 [4] is on record?
A: The EC50 was 80 nM.

Q: What about the EC50 [5] of the same compound?
A: Its EC50 is 920 nM.

Q: And the EC50 [6]?
A: The EC50 was 340 nM.
